OX1R antag-1: antagonists of human orexin 1 receptor; O43613; CHO/OX1R cells, Fluo-8 calcium fluorescence, orexin A; inhibition, % at 5 µM; hit rate 0.43% among 330,000;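 active = inhibition above its plate's threshold, mean inhibition of all tested compounds on the plate plus 3 SD, cut at about 37% in these data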
GPR7 antag: antagonists of human GPR7 (neuropeptides B/W receptor 1); GPR7-expressing cells, fluorescence antagonist assay; inhibition, % at 4.4 µM; P48145; hit rate 1.1% among 290,000; in the data active = inhibition above about 16%, passing the limit was not always enough;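 also: cells stimulated with the agonist NPW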
OX1R antag-2: OX1R (human) antagonism | O43613 | hit rate 1.8% among 330,000 | OX1R-expressing cells, FRET antagonist read-out | inhibition, % at 6.6 µM | AID 485270; in the data active = inhibition mostly above about 38%, no sharp cut-off; inactive = mostly below about 40%
TAAR1 agonist: agonists of human TAAR1. Q96RJ0. CHO RD-HGA16 TAAR1, Fluo-8 calcium fluorescence; vehicle wells 0%, saturating PEA agonist 100%. activation, % at 3 µM. hit rate 0.99% among 360,000. AID 624467;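 active = activation above the mean activation of all test compounds in the run plus 3 SD, cut at about 38% in these data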
Target sequence (Q96RJ0 whole entry, looked up): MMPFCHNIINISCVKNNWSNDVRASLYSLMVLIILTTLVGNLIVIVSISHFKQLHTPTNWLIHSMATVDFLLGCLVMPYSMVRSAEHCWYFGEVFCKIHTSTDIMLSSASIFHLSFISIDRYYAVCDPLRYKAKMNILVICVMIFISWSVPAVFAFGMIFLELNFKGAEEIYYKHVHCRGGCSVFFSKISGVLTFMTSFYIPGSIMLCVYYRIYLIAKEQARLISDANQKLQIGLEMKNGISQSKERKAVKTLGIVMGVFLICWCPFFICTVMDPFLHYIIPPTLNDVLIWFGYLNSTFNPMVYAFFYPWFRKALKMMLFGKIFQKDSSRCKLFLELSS
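Repeats: no replicates (n 1) | Material: CHO-derived RD-HGA16 cells with stable Gα16 and human TAAR1 | Technique: Kinetic Fluo-8 calcium fluorescence | Schedule: 17-24 h seeding, 75 min 37 °C dye, 30 min RT | Evaluation: % activation from peak over basal fluorescence ratio, DMSO-to-PEA scaled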
TAAR1 antagonist: human TAAR1 antagonism. Q96RJ0. inhibition, % at 3 µM. CHO RD-HGA16 TAAR1, Fluo-8 calcium fluorescence, antagonist. AID 624466. hit rate 1.5% among 360,000;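 active = inhibition above a per-plate cutoff, the mean inhibition of test compounds on that plate plus 3 SD, cut at about 49% in these data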
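Material: CHO RD-HGA16 cells bearing hTAAR1; compound dosing: one-point dosing, 3 µM nominal final; schedule: dye loading 75 min at 37 °C, then 30 min room temperature; measured by: calcium fluorescence with Fluo-8; control set: vehicle and agonist controls; replication: n of 1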
CHO parental Ca: counter-screen for OX1R antagonists: effect in parental CHO cells. AID 463079. parental CHO-K1, ATP-induced calcium, Fluo-8 fluorescence. inhibition, % at 5.6 µM. hit rate 0.63% among 330,000;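 active = inhibition above that plate's mean sample inhibition plus 3 SD, cut at about 26% in these data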
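Material – parental CHO cells · Reagent – ATP stimulus · Compound – single nominal dose of 5.6 µM per compound · Detection – Fluo-8 fluorescence · Read-out basis – percent inhibition of calcium signal · Controls – ATP-challenged DMSO wells low, unchallenged DMSO wells high · Repeats – no replicates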
Of the large screens only hits and unclear results are named; the others gave an inactive call. The list is not random: actives were taken first. Their share in the collection is about 4.5%.

C=C1CCN(c2ccc(C(=O)O)cc2[N+](=O)[O-])CC1	OX1R antag-2 70 (no result: GPR7 antag, TAAR1 agonist, TAAR1 antagonist)
COc1cccc(NC(=S)NC(C)c2ccc(OC)c(OC)c2)c1 (configuration not stated)	OX1R antag-2 75
CN1CCN(S(=O)(=O)c2ccc([N+](=O)[O-])cc2)CC1	OX1R antag-2 31
COCc1[nH]nc2c1C(c1cc(OC)c(O)c(OC)c1)C(C#N)=C(N)O2 (configuration not stated)	OX1R antag-2 76
COc1ccc(N2CCN(C(=O)COC(=O)CCOc3ccccc3C)CC2)cc1	none (no result: GPR7 antag)
O=C1c2ccccc2-c2cccnc21	OX1R antag-2 47
CN(C)CCNC(=O)C(=O)NCC1OCCN1S(=O)(=O)c1cc(F)ccc1F (configuration not stated)	none
COc1ccccc1/C=C(\C#N)C(=O)c1cccn1C	none
COCc1cc(N2CCN(C(=O)OC(C)(C)C)C[C@H]2C)ccc1N1CCN(Cc2ccccc2)[C@H](C)C1	none (no result: OX1R antag-1, GPR7 antag, OX1R antag-2, CHO parental Ca)
O=[N+]([O-])c1ccc(/C=[N+](\[O-])CCO)o1	OX1R antag-2 47
O=C(Nc1cccc(C(F)(F)F)c1)c1scc2c1OCCO2	CHO parental Ca 43
CCOC(=O)C1=CCN(S(=O)(=O)c2ccccc2C)C1c1cccc(C)c1 (configuration not stated)	none (no result: OX1R antag-1, GPR7 antag, OX1R antag-2, CHO parental Ca)
CCOC(=O)c1cccc2c1-c1ccccc1/C2=N/O	none
Cn1ncc([N+](=O)[O-])c1C(=O)Nc1ccccc1C#N	none (no result: OX1R antag-1, GPR7 antag, OX1R antag-2, CHO parental Ca)
O=C(COc1ccccc1)Nc1nc2cc3c(cc2s1)OCCO3	none
CCCNC(=O)C1(C)CCCN(Cc2ccccc2N(C)C)C1 (configuration not stated)	none (no result: OX1R antag-1, GPR7 antag, OX1R antag-2, CHO parental Ca)
CNc1nc(SCC(=O)Nc2ccc(Cl)c(Cl)c2)nc(N2CCOCC2)n1	none
COc1ccc(C(=O)NCC(=O)N=Nc2c(O)n(C)c3ccccc23)cc1OC	OX1R antag-2 57
C=CC[C@H]1CC(C)=C[C@H](CC=C)N1C(=O)c1cc(COc2ccccc2SC)on1	TAAR1 antagonist 53, CHO parental Ca 44
CC(=O)c1ccc(S(=O)(=O)NCC2CCN(C(=O)C(=O)c3cc4ccccc4o3)CC2)cc1	none (no result: OX1R antag-1, GPR7 antag, OX1R antag-2, CHO parental Ca)
COc1ccc(OC)c(NC(=O)Cc2nn(C)c(=O)c3ccccc23)c1	none
Oc1cc(NCCN2CCOCC2)cc2cccnc12	OX1R antag-2 54 (no result: GPR7 antag)
COc1cccc(NC(=O)CSc2nc3ccccc3n2C)c1	OX1R antag-2 57
CCc1nc2ccc(C(=O)Nc3ccc(OC)c(OC)c3)cn2c1N(C)Cc1nccs1	none (no result: OX1R antag-1, GPR7 antag, OX1R antag-2, CHO parental Ca)
O=C(Nc1ccccn1)c1ccc([N+](=O)[O-])o1	OX1R antag-2 72 (no result: TAAR1 agonist, TAAR1 antagonist)
O=C(NCc1ccc(F)cc1)C1CCCN1S(=O)(=O)c1cccc2nsnc12 (configuration not stated)	OX1R antag-2 55
CCCCN(C(=O)c1ccc([N+](=O)[O-])s1)c1c(N)n(CCCC)c(=O)[nH]c1=O	OX1R antag-2 63 (no result: GPR7 antag)
Cc1ccc(Cn2c(CCNc3nc(-c4ccc(Cl)c([N+](=O)[O-])c4)cs3)nc3cc(C(=O)NCCCO)ccc32)cc1	TAAR1 antagonist 55 (no result: GPR7 antag)
O=C(O)c1ccccc1C(=O)Nc1ccc(-n2ccc(C(F)(F)F)n2)cc1	none
COc1ccccc1N1C(=O)c2cccc3c(C(=O)O)ccc(c23)C1=O	OX1R antag-2 38.1
CC1(C(=O)NS(=O)(=O)c2ccccc2Cl)CCN1C(=O)c1cccc2ccccc12 (configuration not stated)	none (no result: OX1R antag-1, GPR7 antag, OX1R antag-2, CHO parental Ca)
CCCn1c(=S)[nH]c2cc(C(=O)N3CCN(C4CCCCC4)CC3)ccc2c1=O	none
O=C(NCCN1CCOCC1)c1cc2cc(Br)ccc2oc1=O	none
CCOc1ccc(C(=O)N/N=C/c2cccc3cccnc23)cc1	OX1R antag-2 74
Cc1ccccc1C(=O)Oc1cccc(Nc2ncnc3ccccc23)c1	OX1R antag-1 55, OX1R antag-2 81, TAAR1 antagonist 53, CHO parental Ca 61
O=C(c1nc2nc(-c3ccc(Cl)cc3)cc(C(F)(F)F)n2n1)N1CCOCC1	OX1R antag-2 46.2
CCn1c2ccccc2c2cc(NC(=O)COc3ccccc3)ccc21	OX1R antag-2 64.8
c1ccc(-c2noc(-c3cccc4ccccc34)n2)nc1	OX1R antag-2 66.2
